Measurements taken from ChEMBL document CHEMBL1156985 (Bioorg Med Chem Lett, 2010).

Tests used:
[1] = Inhibition of gamma secretase-mediated Abeta40 production
[2] = Inhibition of gamma secretase-mediated Abeta40 production by cell based assay
Outline: (§1)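 Cell-based assay measuring secreted Abeta40 and Abeta42. IC50 values are the means of two experiments.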

[3] = Inhibition of gamma secretase-mediated Abeta42 production by cell based assay; outline: as §1
Mus musculus [4] = experiment: Inhibition of Abeta40 production in CRND8 mouse plasma at 30 mg/kg, po after 3 hrs; assay type: functional
Outline: (§2)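 CRND8 transgenic mice were given a single oral dose of 30 mg/kg. Abeta40 was measured in plasma and brain cortex at 3 h, or at 6 h, after dosing. Results are expressed as percent inhibition of Abeta40.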

Mus musculus [5] = experiment: Gastrointestinal toxicity in CRND8 mouse at 30 mg/kg, po after 3 hrs; assay type: organism-based; design: dose 30 mg/kg, route oral; settings: in vivo
Mus musculus [6] = experiment: Inhibition of Abeta40 production in CRND8 mouse brain cortex at 30 mg/kg, po after 3 hrs; assay type: functional; outline: as §2
[7] = AUC in CRND8 mouse; assay type: ADME, organism-based; design: concentration or dose not given beside the values; settings: plasma
Cytochrome P450 3A4 = Cytochrome P450 3A4 (Homo sapiens, UniProt P08684); experiment: Inhibition of CYP3A4 preincubated for 30 mins; assay type: ADME
Sequence of Cytochrome P450 3A4 (P08684 whole entry): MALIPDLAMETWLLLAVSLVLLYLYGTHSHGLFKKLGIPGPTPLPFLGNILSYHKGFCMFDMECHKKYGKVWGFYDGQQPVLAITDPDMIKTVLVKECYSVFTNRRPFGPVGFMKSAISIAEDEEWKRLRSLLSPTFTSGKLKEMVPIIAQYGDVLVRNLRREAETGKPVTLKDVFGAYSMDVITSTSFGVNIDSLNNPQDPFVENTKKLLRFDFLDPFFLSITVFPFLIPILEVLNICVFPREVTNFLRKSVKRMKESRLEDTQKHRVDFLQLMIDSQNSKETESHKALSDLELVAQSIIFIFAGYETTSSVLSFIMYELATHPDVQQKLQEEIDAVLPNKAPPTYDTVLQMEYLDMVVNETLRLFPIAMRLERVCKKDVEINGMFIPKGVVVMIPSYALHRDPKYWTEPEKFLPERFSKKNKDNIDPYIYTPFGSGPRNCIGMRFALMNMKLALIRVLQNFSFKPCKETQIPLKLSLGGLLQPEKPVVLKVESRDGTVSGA

Mus musculus [8] = experiment: Inhibition of Abeta40 production in CRND8 mouse plasma at 30 mg/kg, po after 6 hrs; assay type: functional; outline: as §2
Mus musculus [9] = experiment: Inhibition of Abeta40 production in CRND8 mouse brain cortex at 30 mg/kg, po after 6 hrs; assay type: functional; outline: as §2

| Structure (SMILES) | IC50 [1] [nM] | IC50 [2] [nM] | IC50 [3] [nM] | also measured |
| --- | --- | --- | --- | --- |
| C[C@H]1COc2c(F)ccc(F)c2[C@@]1(C)S(=O)(=O)c1ccc(Cl)cc1 (relative stereo) | 110 | – | – | – |
| O=S(=O)(N[C@@H]1CC[C@@]2(S(=O)(=O)c3ccc(Cl)cc3)c3c(F)ccc(F)c3OC[C@H]2C1)c1ccccn1 | 7.6 | 68 | 26 | inhibition in vivo at 30 mg/kg (Mus musculus [4]): 19% |
| O=S(=O)(N[C@@H]1CC[C@@]2(S(=O)(=O)c3ccc(Cl)cc3)c3c(F)ccc(F)c3OC[C@H]2C1)C(F)(F)F | 27.1 | 108 | 46 | Activity (Mus musculus [5]): Non-toxic; inhibition in vivo at 30 mg/kg (Mus musculus [6]): 42%; AUC [7]: 5050 ng·h/mL; IC50 (Cytochrome P450 3A4): > 30000 nM; inhibition in vivo at 30 mg/kg (Mus musculus [4]): 90% |
| COC[C@H]1COc2c(F)ccc(F)c2[C@@]1(C)S(=O)(=O)c1ccc(Cl)cc1 (relative stereo) | 270 | – | – | – |
| CC[C@@H]1C[C@](CC)(S(=O)(=O)c2ccc(Cl)cc2)c2c(F)ccc(F)c2O1 (relative stereo) | 830 | – | – | – |
| NC1CCC2(S(=O)(=O)c3ccc(Cl)cc3)c3c(F)ccc(F)c3OCC2C1 (racemic) | 1700 | – | – | – |
| O=C1CCC2(S(=O)(=O)c3ccc(Cl)cc3)c3c(F)ccc(F)c3OCC2C1 (racemic) | 13 | 17 | 12 | AUC [7]: 60 ng·h/mL; IC50 (Cytochrome P450 3A4): 1200 nM; inhibition in vivo at 30 mg/kg (Mus musculus [4]): 19% |
| C[C@@H]1C[C@](C)(S(=O)(=O)c2ccc(Cl)cc2)c2c(F)ccc(F)c2O1 (relative stereo) | 1200 | – | – | – |
| O=S(=O)(c1ccc(Cl)cc1)[C@H]1c2c(F)ccc(F)c2OC[C@@H]1CO (relative stereo) | 510 | – | – | – |
| CCC1(S(=O)(=O)c2ccc(Cl)cc2)CCOc2c(F)ccc(F)c21 (racemic) | 72 | – | – | – |
| O=S(=O)(c1ccc(Cl)cc1)C12CCC(O)CC1COc1c(F)ccc(F)c12 (racemic) | 28 | 25 | 18 | inhibition in vivo at 30 mg/kg (Mus musculus [6]): 55%; AUC [7]: 164 ng·h/mL; inhibition in vivo at 30 mg/kg (Mus musculus [4]): 44% |
| O=S(=O)(N[C@@H]1CC[C@@]2(S(=O)(=O)c3ccc(Cl)cc3)c3c(F)ccc(F)c3OC[C@H]2C1)C1CC1 | 8.4 | 9.3 | 4.3 | AUC [7]: 1910 ng·h/mL; IC50 (Cytochrome P450 3A4): > 30000 nM; inhibition in vivo at 30 mg/kg (Mus musculus [8]): 80%; inhibition in vivo at 30 mg/kg (Mus musculus [9]): 58% |
| O=S(=O)(c1ccc(Cl)cc1)C1CCOc2c(F)ccc(F)c21 (racemic) | 1600 | – | – | – |
| CC(=O)NC1CCC2(S(=O)(=O)c3ccc(Cl)cc3)c3c(F)ccc(F)c3OCC2C1 (racemic) | 107 | 145 | 107 | AUC [7]: 1720 ng·h/mL |
| CCC1(S(=O)(=O)c2ccc(Cl)cc2)CC(CO)Oc2c(F)ccc(F)c21 (mixture of isomers) | 620 | – | – | – |
| CC1(S(=O)(=O)c2ccc(Cl)cc2)CCOc2c(F)ccc(F)c21 (racemic) | 808 | – | – | – |
| C[C@H]1COc2c(F)ccc(F)c2[C@@H]1S(=O)(=O)c1ccc(Cl)cc1 (relative stereo) | 64 | – | – | – |
